Test system: MS2 coat protein
Test: apparent Kd, MS2 coat protein; higher = weaker binding; RNA-MaP array; FMN 200 µM where present
Summary of the method: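 The apparent Kd comes from binding curves fitted cluster by cluster, filtered, and summarised as a median. Those curves followed SNAP-549-labelled MS2 coat protein from 0.7 or 1.5 nM, doubling to 3 µM, on Illumina sequencing-chip clusters where stalled E. coli RNA polymerase had transcribed the designs, without and then with constant ligand. The buffer was 100 mM Tris-HCl pH 7.5, 80 mM KCl, 4 mM MgCl2, BSA, DTT, yeast tRNA and Tween-20, and green signal was normalised to red-channel RNA signal and control-cluster median Fmax.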

[1] = designed as: OFF switch for flavin mononucleotide, no ligand
[2] = ligand present: flavin mononucleotide, designed as: OFF switch for flavin mononucleotide
[3] = designed as: ON switch for flavin mononucleotide, no ligand
[4] = ligand present: flavin mononucleotide, designed as: ON switch for flavin mononucleotide

Row | Sequence | apparent Kd [1] | apparent Kd [2] | apparent Kd [3] | apparent Kd [4]
1 | CAGUACUGAGGAUAUACAUGAGGAUCACCCAUGUGUUCCAGCUAGGGAACUAGCAAAAGUAGAAGGCAGUACUG | 22.4 nM | 437 nM | – | –
2 | GGAUGACAAAGUCAUCCAUAACGAACAUGAGGAUCACCCAUGUAGGAUAUGCUAGUCAAAGACUAGCAGAAGGACAUGUGUCUU | 36.4 nM | 146 nM | – | –
3 | UGUCCACAUGAGGAUCACCCAUGUCAGGAGGUGACAGGAUAUUGCGAAAAAAAAAAAAAGCAAGAAGGGUCUGAUU | – | – | 244 nM | 89.5 nM
4 | CUAUGAGCGAUAGGAUAUACUGAGAUUGAGUGGGUAGAAGGAUCGAUCGUGUAGAAGACAUGAGGAUCACCCAUGUUACGGGCC | – | – | 115 nM | 147 nM
5 | CCGGCUGCUGUGAGGAUAUGCCUGUGGGUGCGUGGGUAGAAGGCACAUGAGGAUCACCCAUGUCCUGCGGCUCC | 877 nM | 311 nM | – | –
6 | GGAUAGGACAGAGGAUAUACGUGCUAGAGAUACUAGCAAAAUUUCCUAACAUGAGGAUCACCCAUGUAGAAGGCUGUCCUAUCG | 6.61 nM | 13.3 nM | – | –
7 | ACAUGAUAUGUAGGAUAUCACAACUUGUGUUAUAAAAUUGUAAUUUAGGAUUGAGAAGGACAUUUACAUGAGGAUCACCCAUGU | 17.6 nM | 13.3 nM | – | –
8 | AUACUCAUGUAAGGAUAUGCAGCCGUUUCGGCUGCAGAAGGUACUAUAAUACAUGAGGAUCACCCAUGUCUCUCGCCUUGCGAG | – | – | 710 nM | 89.7 nM
9 | ACAUACAUUCGAGGAUAUCGGUGAGAAAUCUUACGAGAAGGCGAUUCAUGAUUUAUUAUCCUGGACAUGAGGAUCACCCAUGUA | – | – | 97.5 nM | 61.1 nM
10 | GUAAAGUGAGGAUAUGGUAAAGUAAGUAUGUAGUAAGUAAUCCAGAAGGCACAUGAGGAUCACCCAUGUAAAUG | 30 nM | 32.3 nM | – | –
11 | ACAUGAGGAUGAGGAUAUUCAUACAUGAGGAUAGAAGAAGGCAUACAUGAGGAUCACCCAUGUAUACACAUGAGGAUCCCUUAU | 81.1 nM | 156 nM | – | –
12 | CAGUACUGAGGAUAUACAUGAGGAUCACCCAUGUGAAUAGCAUAGGAAACUAUGCUAUGUAGAAGGCAGUACUG | 14.1 nM | 22.6 nM | – | –
13 | UGUCGGAGCAGAGGAUAUUACAUGAGGAUCACCCAUGUGGAAAAACCAAGCUGGAAACAGCAAUGUAAGAAGGCUGCUCCGACA | 487 nM | 804 nM | – | –
14 | UCCACUACUGAGAAGGGAUACAUAUAAUUCUAGUCAGGAUAUCGAUACAGUGCAGCAUGAGGACAUGAGGAUCACCCAUGUAUU | – | – | 18.9 nM | 16 nM
15 | GCACAUGGCAUAGGAUAUAGAACUAUACAUUAUAUAGGUAGUGUCACAACACUAGAAGGAUGAAACAUGAGGAUCACCCAUGUA | – | – | 14.9 nM | 12.2 nM
16 | AGAAAACAUGAGGAUCACCCAUGUAGAAAUAUGGGAGGAUAUACAAAGACGAAAGUCAAGGUAGAAGGCCUAAAGA | – | – | 86.7 nM | 27.4 nM
17 | UUUUUAUUUAUAGGAUAUGGAAACAUGAGGAUCACCCAUGUAUGAUAAGAUAAAUUAUGAUAUAGCCAGAAGGAUAUUAUUUUU | – | – | 28.5 nM | 35.9 nM
18 | UUUACGAAAGUCGAACGAUGUAGCAGAAGGACAUGAGGAUCACCCAUGUCAGCUGUAACAGCCAUGUAGGAUAUGCUACAUAAA | 5.78 nM | 5.92 nM | – | –
19 | GGUAGCAACACAGGAUAUGCUAUCCUUUGGGUAGCAGAAGGGUGAAACAUGAGGAUCACCCAUGUGCUGCCAGGGCGUGAGCCC | – | – | 1800 nM | 136 nM
20 | CGGCGGAAAGGAUAUGCAGAAAUAUCAAAAUGUGGGCCACGACAUGAGGAUCACCCAUGUAGAAGGUUCAGCCG | 15.5 nM | 12.7 nM | – | –
21 | CUGAGCUGAGGAUAUACAUGAGGAUCACCCAUGUUUUGUAGUUAGUGAAGAAGUAGUUGUAGAAGGCAGUUCGG | 51.3 nM | 255 nM | – | –
22 | UUAGCAUACCGAGGAUAUUCAUAUAAUAAAUAAACAUGAGGAUCACCCAUGUGGCGAAAGCCUAGGGAGAAGGCGGAAUGCUUU | – | – | 177 nM | 28.1 nM
23 | AUCAGCUCGUCAGGAUAUACGUCACUGCGUCAGCAGUGUGGUAAGAUCACAUGAGGAUCACCCAUGUAGAAGGGACGAUCUGAU | 12.8 nM | 309 nM | – | –
24 | GUAUGACAAAGUCAUACCGCUUUGACAUGAGGAUCACCCAUGUAGGAUAUAUUAAUCAAAGAUUAAUAGAAGGACAUGUUUCUU | 43.7 nM | 114 nM | – | –
25 | GUACUGUAGUGAGGAUAUACGAGUACGAUAGUACGGCGAUCCAUUUAUACAUGAGGAUCACCCAUGUAGAAGGCACUUCAGUAC | 6.09 nM | 61.6 nM | – | –
26 | AGCGGAUUGUAGAAGGGUGACAUGAGGAUCACCCAUGUUCAAAUGCGAUUUUCGGUAAUUGAUCCACAGGAUAUACUGUCCGAG | – | – | 976 nM | 427 nM
27 | GAUCCACAUGAGGAUCACCCAUGUGAGGAUAUGAUACUAUGUACUUCGGUACAUAGUAUCAGAAGGCAUAUGAA | 42 nM | 196 nM | – | –
28 | UUCAGACAUGAGGAUCACCCAUGUGAGGAUAUGAUGCGAUCGUCGAAAGACGAUAGCAUCAGAAGGCACGUAUG | 82.9 nM | 135 nM | – | –

Row | Sequence | apparent Kd [1] | apparent Kd [2] | apparent Kd [3] | apparent Kd [4]
29 | GGUACUCAAAGAGUACCAAAACGAACAUGAGGAUCACCCAUGUAGGAUAUGCUACUCAAAGAGUAGCAGAAGGACAUGUGCCUA | – | 122 nM | – | –
30 | GUCCUCUCUGAGGAUAUUAUCCGGUCCGAUUGAUAAGAAGGCAGUACAUGAGGAUCACCCAUGUGGGUUGUCUG | 62.6 nM | 170 nM | – | –
31 | GAGAGGUCAGGAUAUACGGAGAGAGGGAGUUGGUGAGGGUAACAUGAGGAUCACCCAUGUAGAAGGGACUAAGG | 27.6 nM | 30.1 nM | – | –
32 | CGAUAACAUAGUUAUCCGUAACGUACAUGAGGAUCACCCAUGUAGGAUAUGUUACUAAACUAGUAACAGAAGGACAUGAGUAUU | 54.9 nM | 315 nM | – | –
33 | CUAUUACGAGGAUAUGAUUUAAAUAACAUGAGGAUCACCCAUGUUUUUACGUUAUUUUGUUUAGAAGGCGUAUUGU | 52.9 nM | 35.7 nM | – | –
34 | UUUUAACAUGAGGAUCACCCAUGUGAGGAUAUCGAAAUUUAUAUUAAUAUUUAUAAUUCGAGAAGGCACAUUUU | 170 nM | 148 nM | – | –
35 | GUGAACAUGAGGAUCACCCAUGUAGCUCACUGCCAGUGGCUACAGGAUAUAGCACUCCGAAGGUGCUAGAAGGGUGGCCUAGAA | – | – | 92.8 nM | 22.1 nM
36 | UAUAAUAUUAUAGGAUAUGGAUACGAUGCGUAUCCAGAAGGGUGAUUAUAAUAUAAUCUAUACAUGAGGAUCACCCAUGUUUAU | – | – | 301 nM | 121 nM
37 | UUGGACUUCGUAGGAUAUGUAGGAUAUUCCUACAUGAGGAUCACCCAUGUUGACAUGGAAGAAGGACAGAAGGACGAUGUCCAU | – | – | 257 nM | 4.12 nM
38 | CGCUACAGCCAGAAGGACAUGAGGAUCACCCAUGUAGGAUAUGGGAGACACAGUCCCGUGUAGAGAAACUACGCUACUGUAGCG | – | – | 679 nM | 464 nM
39 | AAGCAGUGUAAAUAAACUCAAAUACAUGAGGAUCACCCAUGUAAGGAUAUGCAGUGGAAUACACUGCAGAAGGUACAUCACUGC | 15.1 nM | 22.6 nM | – | –
40 | CCAUCGGAAGGAUAUACAUGAGGAUCACCCAUGUGCGAGCCCGCGCUCUCGGGAAGAUGUAGAAGGUUCAAGAA | 35.9 nM | 36.3 nM | – | –
41 | UUGCUCAAUUGGGCAGGAACCUCACAUGAGGAUCACCCAUGUCAGGAUAUCCUAGUUUGGACGUAGGAGAAGGGACAGAGUAUC | 157 nM | 152 nM | – | –
42 | UUAGGAUCAGGAUAUGAUGUUUUAAACAUGAGGAUCACCCAUGUAGAUCCUGAAUCAACAUCAGAAGGGAUAAUUU | 56.6 nM | 184 nM | – | –
43 | GGAUAGGACAGAGGAUAUACGUGCUAGAGAUACUAGCAAAAUUUCCUCACAUGAGGAUCACCCAUGUAGAAGGCCGUCCUAUCG | 6.02 nM | 19.7 nM | – | –
44 | GUCAGCUCGUGAGGAUAUACAACACUGCUUCGGCAGUGUAUUAAGAUCACAUGAGGAUCACCCAUGUAGAAGGCACGAGCAGAU | 13.4 nM | 258 nM | – | –
45 | AUCAGCUCGUCAGGAUAUACGUCACUGCGUCAGCAGGGUGGUAAGAUCACAUGAGGAUCACCCAUGUAGAAGGGACGAGCUGAU | 23 nM | 404 nM | – | –
46 | CGCUCUAUAUAUUUGGCAAGAAUCAGAAGGCGUUACAUGAGGAUCACCCAUGUUUUGAAUAGUAACGAGGAUAUGAUAUGAGCG | 21.6 nM | 25 nM | – | –
47 | GUGCGGUAGGAGAAGGACGGAGGCUUCUUUACAUACAUGAGGAUCACCCAUGUAGGAUAUCCUACCUCACGCGGCCUCCUUCUG | 5.4 nM | 5.5 nM | – | –
48 | GGACGUCAGAUUAACAUGAGGAUCACCCAUGUCUUUUGACAUGAGGAUAUGGUUGGUAAUUCCAACCAGAAGGCAUGGACGUCC | – | – | 1100 nM | 125 nM
49 | CUUUAGUGAGGAUAUGUGGCUUCGAUCGUGAGAUCGAGGCUACAGAAGGCACAUGAGGAUCACCCAUGUACCUU | 14.3 nM | 17 nM | – | –
50 | GAGAAGGGAGGAUAUGCUGCUCGUCACUUGCGUGAUGAGUAGCAGAAGGCACAUGAGGAUCACCCAUGUAAAGG | 84.2 nM | 29.4 nM | – | –
51 | CGCAAGUAUACAUGAGGAUCACCCAUGUCAGAAAGGGUAAUCAGAAGGUACUAUUAGAGAUAGAGUAAGGAUAUGAAAUUUGUG | – | – | 399 nM | 110 nM
52 | GUAGCAUACCGAGGAUAUUCAUAUCGGAAACGAACAUGAGGAUCACCCAUGUGGCGAAAGCCUUGGGAGAAGGCGGAAUGCUAC | – | – | 589 nM | 24.5 nM
53 | UGUACUAUAAGGUUAAUUGUAUAUUGAGAAGGCAUUCACAUGAGGAUCACCCAUGUAACAUGGGAUGAGGAUAUCAAUUUGUAC | – | – | 197 nM | 33.4 nM
54 | CUUUUGUGAGGAUAUCAGUAGUAAUUAAAUAAAAUUACUACUGAGAAGGCACAUGAGGAUCACCCAUGUUCCUC | 41.3 nM | 338 nM | – | –
55 | ACUAGAUGAGGAUAUGCACAUUUUAGUGUUCCUCUAGAUUAACAUGAGGAUCACCCAUGUAGAAGGCGUCAAUU | 45.7 nM | 64.8 nM | – | –
